Article PMC3656605 (Nature, 2012)

Tests used:
Tet1 = assay: Inhibition of Tet1, 14CO2 release, double stranded oligonucleotide substrate; assay type: biochemical, murine; settings: in vitro; 120 µM 2-oxo-[1-14C]glutarate
[1] = tested on: JMJD2D histone demethylase; assay: JMJD2D histone demethylase activity; assay type: biochemical; settings: data not shown; for Inhibition of JMJD2D histone demethylase (in words): in vitro
EglN1 [2] = molecular target: T1, EglN1 (Homo sapiens, UniProt Q9GZT9); assay type: biochemical
Tet2 = assay: Inhibition of Tet2, 14CO2 release, double stranded oligonucleotide substrate; assay type: biochemical, murine; settings: in vitro; 120 µM 2-oxo-[1-14C]glutarate
EglN3 = EglN3 (Homo sapiens, UniProt Q9H6Z9); assay type: biochemical; settings: standard assay conditions, 10 μM 2-OG
collagen P4H-I [3] = assay: Inhibition of collagen P4H-I, 14CO2 release; assay type: biochemical, human; settings: in vitro; 100 µM 2-oxo-[1-14C]glutarate
FIH = assay: Inhibition of FIH, 14CO2 release, synthetic peptide substrate; assay type: biochemical, human; settings: in vitro; 10 µM 2-oxo-[1-14C]glutarate
EglN2 [4] = molecular target: T2, EglN2 (Homo sapiens, UniProt Q96KS0); assay type: biochemical; settings: standard assay conditions, 10 μM 2-OG
[5] = tested on: HIF in IDH1 R132H immortalized human astrocytes; assay type: cell-based; settings: 21% oxygen, increasing amounts for 16 hours
Summary of the method: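 Immortalized human astrocytes (passage 10) expressing wild-type or mutant IDH1 were dosed with test compound for 16 h before lysis in 50 mM Tris pH 8.0, 120 mM NaCl, 0.5% NP-40 with protease inhibitors. Extracts were run on 10% SDS-PAGE and transferred to nitrocellulose. Blots were blocked in TBS/5% milk, probed with anti-HIF1α monoclonal antibody, and detected by HRP-secondary chemiluminescence.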

EglN1 [6] = molecular target: T1, EglN1; assay type: biochemical; remark: listed apart in the source
collagen P4H-I [7] = assay type: biochemical, human; settings: no exogenous 2-OG
EglN2 [8] = molecular target: T2, EglN2; assay type: biochemical; settings: low mM concentrations, reactions lacking exogenous 2-OG

T2 sequence (Q96KS0 whole entry): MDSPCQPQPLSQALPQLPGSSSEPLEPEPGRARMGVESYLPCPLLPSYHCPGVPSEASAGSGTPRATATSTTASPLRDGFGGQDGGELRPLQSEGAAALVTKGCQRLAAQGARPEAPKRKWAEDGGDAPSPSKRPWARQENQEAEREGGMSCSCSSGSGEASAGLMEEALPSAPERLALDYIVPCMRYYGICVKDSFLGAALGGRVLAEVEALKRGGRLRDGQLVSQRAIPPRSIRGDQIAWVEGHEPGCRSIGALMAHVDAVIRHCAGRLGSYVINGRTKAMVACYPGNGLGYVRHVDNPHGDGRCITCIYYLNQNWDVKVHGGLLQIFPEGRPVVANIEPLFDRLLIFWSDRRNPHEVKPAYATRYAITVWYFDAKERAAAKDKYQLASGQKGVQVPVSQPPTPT
T1 sequence (Q9GZT9 whole entry): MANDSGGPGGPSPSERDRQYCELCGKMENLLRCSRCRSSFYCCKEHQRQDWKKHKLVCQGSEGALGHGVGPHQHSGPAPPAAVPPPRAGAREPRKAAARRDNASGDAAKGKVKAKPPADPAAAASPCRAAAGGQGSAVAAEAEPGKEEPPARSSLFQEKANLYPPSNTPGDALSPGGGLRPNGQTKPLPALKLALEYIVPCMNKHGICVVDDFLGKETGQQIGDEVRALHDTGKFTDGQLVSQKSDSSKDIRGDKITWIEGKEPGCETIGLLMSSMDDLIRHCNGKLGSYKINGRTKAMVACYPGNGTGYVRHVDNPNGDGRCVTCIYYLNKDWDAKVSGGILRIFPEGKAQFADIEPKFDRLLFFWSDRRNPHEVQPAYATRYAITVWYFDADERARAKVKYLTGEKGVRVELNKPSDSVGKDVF
Chain of EglN3 (Q9H6Z9 whole entry): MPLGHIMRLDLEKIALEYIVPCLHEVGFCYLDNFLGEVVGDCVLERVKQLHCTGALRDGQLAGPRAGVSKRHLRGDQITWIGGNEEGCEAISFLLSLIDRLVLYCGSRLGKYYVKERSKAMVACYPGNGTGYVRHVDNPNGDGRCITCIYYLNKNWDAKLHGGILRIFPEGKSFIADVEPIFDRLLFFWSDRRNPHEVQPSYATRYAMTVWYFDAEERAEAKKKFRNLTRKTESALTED

Row | SMILES | Inhibition of TET1 methyl cytosine hydroxylase (in words) (Tet1) | Inhibition of JMJD2D histone demethylase (in words) [1] | Inhibition of EglN1 (in words) (EglN1 [2]; standard assay conditions, 10 μM 2-OG) | Inhibition of TET2 methyl cytosine hydroxylase (in words) (Tet2) | Inhibition of EglN3 (in words) (EglN3) | Inhibition of collagen prolyl 4-hydroxylases (in words) (collagen P4H-I [3]) | Inhibition of HIF asparaginyl hydroxylase FIH (in words) (FIH) | Inhibition of EglN2 (in words) (EglN2 [4]) | Resistance of R132H-expressing cells to the agent (HIF immunoblot) [5] | Prolyl hydroxylation of HIF1α by EglN1 (EglN1 [6]; increasing R-2HG with 10 μM 2-OG, concentrations as high as 100 mM) | Promotion of EglN1 activity (EglN1 [6]; low mM concentrations, reactions lacking exogenous 2-OG) | Promotion of JMJD2D histone demethylase activity [1] | Release of 14CO2 in EglN1 assays (EglN1 [2]; increasing amounts of R-2HG added to 10 μM 2-oxo-[1-14C]glutarate) | Promotion of collagen prolyl 4-hydroxylase activity (collagen P4H-I [7]) | Promotion of EglN2 activity (EglN2 [8]) | IC50 (EglN3; read-out: IC50, EglN3 inhibition) [mM] | IC50 (EglN2 [4]; read-out: IC50, EglN2 inhibition) [mM]
1 | O=C(O)CC[C@H](O)C(=O)O [S-2HG, S-2-hydroxyglutarate] | inhibit | inhibit | micromolar to low millimolar inhibitor | inhibit | micromolar to low millimolar inhibitor | inhibit | inhibit | micromolar to low millimolar inhibitor |  |  |  |  |  |  |  |  | 
2 | COC(=O)CNC(=O)C(=O)OC [DMOG] |  |  |  |  |  |  |  |  | relatively resistant |  |  |  |  |  |  |  | 
3 | O=C(O)CC[C@@H](O)C(=O)O [R-2HG, R-2-hydroxyglutarate] | inhibit | inhibit |  | inhibit |  | inhibit | inhibit |  |  | without decreasing | promoted | did not promote | progressively decreased | did not promote | promoted | > 5 | > 5
